The results in this text go back to PubChem BioAssay AID492951 (Molecular Libraries Program, Specialized Chemistry Center, …, 2010).

Values without a mark were called inactive. Activity calls are given as the source filed them.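 How the source made its calls: active means inhibition above 10%; inactive means the rest.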

Chain of Hexokinase-4 (Homo sapiens) (P35557 whole entry, looked up): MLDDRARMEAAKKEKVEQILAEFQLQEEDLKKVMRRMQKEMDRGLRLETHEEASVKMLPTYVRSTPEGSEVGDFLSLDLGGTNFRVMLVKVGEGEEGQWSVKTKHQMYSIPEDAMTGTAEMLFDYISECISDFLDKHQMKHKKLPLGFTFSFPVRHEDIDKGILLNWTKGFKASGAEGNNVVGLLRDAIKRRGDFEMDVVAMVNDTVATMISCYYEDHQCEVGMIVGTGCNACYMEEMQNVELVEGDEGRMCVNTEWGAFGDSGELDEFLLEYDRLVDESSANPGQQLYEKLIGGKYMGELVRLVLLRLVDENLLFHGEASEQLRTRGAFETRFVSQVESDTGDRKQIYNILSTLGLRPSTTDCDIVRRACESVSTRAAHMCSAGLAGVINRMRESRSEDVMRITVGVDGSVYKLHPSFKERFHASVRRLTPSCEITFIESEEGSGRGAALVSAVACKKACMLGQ

In the experiment the target is Hexokinase-4 (Homo sapiens) (UniProt P35557). As to the kind of experiment: human glucokinase inhibition, counter-screen for TbHK1 inhibitor project, biochemical, recombinant hGlck (AID 492951). The note with it: G6PDH-coupled NADH absorbance 340 nm, at 10 µM; stronger effect = higher value. The method in brief:
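Technique – A340 of NADH · Material – recombinant human glucokinase, G6PDH-coupled · Medium – TEA buffer pH 7.9 with 3.3 mM MgCl2, 0.75 mM NAD+ · Doses – single final test compound dose of 10 µM · Repeats – three replicates per compound · Times – 10 min preincubation at room temperature · Also added – glucose 20 mM and ATP 1 mM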
As to `O=c1c2ccc(Br)cc2sn1-c1ccccc1`, the inhibition was 33.8% (active).
As for `COc1ccc2c(c1)CN(c1cc(Cl)ccc1C(=O)O)C2=O`, the outcome was inactive.
For `O=c1c2cc(F)ccc2sn1-c1ccc(Cl)cc1`, the inhibition was 40% (active).
For the compound `COc1cc(C(=O)Nc2cc(Cl)ccc2C(=O)O)cc(OC)c1OC`, the outcome was inactive.
As to `COc1ccccc1NC(=O)Cn1sc2ccccc2c1=O`, the inhibition is 8.4%.
Same read-out and setting: for `O=c1c2ccc(F)cc2sn1Cc1ccccc1` the value was 56.1% (active).
For the compound `N#Cc1ccc(NC(=O)Cn2sc3ccccc3c2=O)cc1`, the result was inactive.
The same measure, in the same setting: next, `COc1ccc(C(=O)Nc2cc(Cl)ccc2C#N)cc1`: “inactive”; `COc1ccc(C(=O)Nc2cc(Br)ccc2C(=O)O)cc1`: “inactive”.
With `COc1ccc(C(=O)Nc2cc(Cl)ccc2C(=O)O)cc1OC`, the inhibition was 20.1% (active).
As for `O=c1c2ccccc2on1-c1ccccc1`, the outcome was inactive.
On the same count and under the same terms, next, `N#Cc1ccc(Oc2ccc3c(c2)B(O)OC3)cc1`: “inactive”.
Still for that read-out and setting: for `COc1ccc(NC(=O)Cn2sc3ccccc3c2=O)cc1` the value was “inactive”.
As for `CCCCCCC(=O)Nc1cc(Cl)ccc1C(=O)O`, the result was inactive.
`O=C(Nc1ccccc1)c1cc(F)ccc1S`: the inhibition is 3.6%.
Take `CC(C)(C)c1ccc(C(=O)Nc2cc(Cl)c(Br)cc2C(=O)O)cc1`: the inhibition is 11.9% (active).
On to `Cc1ccccc1NC(=O)Cn1sc2ccccc2c1=O`, for which the result was inactive.
As for `COc1ccc(C(=O)Nc2cc(OC)ccc2C(=O)O)cc1`, the inhibition is 6.9%.
In the case of `O=C(O)c1ccccc1NC(=O)c1ccccc1C(=O)O`, the result was inactive.
